Reference: ChEMBL document CHEMBL5034051, “Proteome-wide Identification of Off-Targets of a Potent EGFRL858R/T790M Mutant Inhibitor” (ACS Med Chem Lett, 2022)
Calls of active or inactive are those of the source. The rule behind the calls is not given here.

What was measured:
[1] = molecular target: Epidermal growth factor receptor (Homo sapiens, UniProt P00533, T790M); experiment: Inhibition of EGFR T790M mutant (unknown origin) using Poly (Glu, Tyr)4:1 as substrate by spectrophotometry
NCI-H1975 [2] = experiment: Antiproliferative activity against human NCI-H1975 cells harboring EGFR T790M mutant assessed as reduction in cell viability measured after 72 hrs by CCK8 assay; assay type: functional, cell-based; conditions: NCI-H1975, 72 h
Method in brief: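 H1975 NSCLC cells, which carry EGFR T790M, were used in a cell-based CCK8 antiproliferation assay. IC50 values were reported.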

NCI-H1975 [3] = experiment: Antiproliferative activity against NT5DC1 knockdown human NCI-H1975 cells assessed as reduction in cell viability incubated for 48 hrs by CCK8 assay; assay type: functional, cell-based
Method in brief: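 NT5DC1 was knocked down in H1975 cells with siRNA, with scrambled siRNA as the negative control. Knockdown was checked by Western blot. Cells with or without knockdown were exposed to a range of compound concentrations, and viability was read out against DMSO-treated controls.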

[4] = molecular target: T1, 5'-nucleotidase domain-containing protein 1 (Homo sapiens) (UniProt Q5TFE4); experiment: Thermal stabilization of NT5DC1 in human NCI-H1975 cells assessed as positive shift in melting temperature by CETSA; assay type: cell-based
T1 sequence (whole entry): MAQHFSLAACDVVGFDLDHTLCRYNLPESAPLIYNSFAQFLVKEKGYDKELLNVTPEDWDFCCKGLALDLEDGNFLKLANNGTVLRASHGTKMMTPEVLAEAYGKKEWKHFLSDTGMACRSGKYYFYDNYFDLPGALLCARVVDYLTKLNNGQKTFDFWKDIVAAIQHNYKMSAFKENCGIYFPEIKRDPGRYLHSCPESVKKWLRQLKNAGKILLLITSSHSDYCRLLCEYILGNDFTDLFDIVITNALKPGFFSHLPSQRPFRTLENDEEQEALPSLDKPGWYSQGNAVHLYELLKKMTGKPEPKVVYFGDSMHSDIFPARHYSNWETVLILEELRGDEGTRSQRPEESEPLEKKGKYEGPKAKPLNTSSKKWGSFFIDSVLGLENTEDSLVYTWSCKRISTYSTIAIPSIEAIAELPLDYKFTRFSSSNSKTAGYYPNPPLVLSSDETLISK
Method in brief: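 Binding was tested by cellular thermal shift assay in H1975 cells exposed to the compounds. NT5DC1 stabilization was read as a shift in melting temperature.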

[5] = molecular target: Epidermal growth factor receptor (Homo sapiens) (UniProt P00533); experiment: Inhibition of EGFR in human NCI-H1975 cells by pull down/Western blot analysis; assay type: cell-based
Sequence of Epidermal growth factor receptor (Homo sapiens) (P00533 whole entry): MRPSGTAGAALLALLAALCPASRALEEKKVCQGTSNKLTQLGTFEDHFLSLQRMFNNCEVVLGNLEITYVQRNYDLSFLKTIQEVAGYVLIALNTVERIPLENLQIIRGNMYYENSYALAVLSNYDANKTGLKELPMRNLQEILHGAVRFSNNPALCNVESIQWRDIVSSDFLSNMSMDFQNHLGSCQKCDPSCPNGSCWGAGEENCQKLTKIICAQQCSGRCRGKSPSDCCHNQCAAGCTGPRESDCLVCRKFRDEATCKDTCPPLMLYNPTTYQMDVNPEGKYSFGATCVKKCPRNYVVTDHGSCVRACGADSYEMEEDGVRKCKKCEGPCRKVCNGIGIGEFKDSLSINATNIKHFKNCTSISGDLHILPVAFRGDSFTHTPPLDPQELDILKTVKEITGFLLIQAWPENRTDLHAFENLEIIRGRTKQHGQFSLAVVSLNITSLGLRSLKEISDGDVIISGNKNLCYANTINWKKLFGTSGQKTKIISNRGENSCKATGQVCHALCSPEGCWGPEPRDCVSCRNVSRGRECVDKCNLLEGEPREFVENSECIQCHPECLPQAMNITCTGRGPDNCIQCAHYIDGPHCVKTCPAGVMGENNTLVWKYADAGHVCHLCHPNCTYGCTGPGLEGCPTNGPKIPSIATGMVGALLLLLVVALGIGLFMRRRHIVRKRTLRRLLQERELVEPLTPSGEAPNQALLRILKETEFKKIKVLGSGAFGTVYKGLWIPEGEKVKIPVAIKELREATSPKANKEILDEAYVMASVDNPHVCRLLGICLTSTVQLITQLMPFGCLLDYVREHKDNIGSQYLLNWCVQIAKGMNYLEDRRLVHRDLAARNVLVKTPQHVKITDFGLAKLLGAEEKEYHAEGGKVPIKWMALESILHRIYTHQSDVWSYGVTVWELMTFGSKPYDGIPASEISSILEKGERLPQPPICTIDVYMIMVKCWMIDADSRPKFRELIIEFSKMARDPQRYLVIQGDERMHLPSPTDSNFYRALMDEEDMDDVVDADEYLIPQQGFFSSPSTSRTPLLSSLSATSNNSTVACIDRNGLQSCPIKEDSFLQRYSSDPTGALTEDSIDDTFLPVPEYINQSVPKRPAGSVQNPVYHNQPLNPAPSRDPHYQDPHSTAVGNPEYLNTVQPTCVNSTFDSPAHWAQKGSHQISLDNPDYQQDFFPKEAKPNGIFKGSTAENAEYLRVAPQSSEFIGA
Method in brief: (§1)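 H1975 cells were treated with the probe, and the lysate was clicked to a biotin tag and enriched on streptavidin beads. The pulled-down proteins were then detected by Western blot with antibodies to EGFR and NT5DC1.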

[6] = molecular target: Mitochondrial antiviral-signaling protein (Homo sapiens) (UniProt Q7Z434); experiment: Binding affinity to MAVS in human NCI-H1975 cells at 5 uM by pull down/LC-MS/MS analysis; assay type: cell-based
Sequence of Mitochondrial antiviral-signaling protein (Homo sapiens) (Q7Z434 whole entry): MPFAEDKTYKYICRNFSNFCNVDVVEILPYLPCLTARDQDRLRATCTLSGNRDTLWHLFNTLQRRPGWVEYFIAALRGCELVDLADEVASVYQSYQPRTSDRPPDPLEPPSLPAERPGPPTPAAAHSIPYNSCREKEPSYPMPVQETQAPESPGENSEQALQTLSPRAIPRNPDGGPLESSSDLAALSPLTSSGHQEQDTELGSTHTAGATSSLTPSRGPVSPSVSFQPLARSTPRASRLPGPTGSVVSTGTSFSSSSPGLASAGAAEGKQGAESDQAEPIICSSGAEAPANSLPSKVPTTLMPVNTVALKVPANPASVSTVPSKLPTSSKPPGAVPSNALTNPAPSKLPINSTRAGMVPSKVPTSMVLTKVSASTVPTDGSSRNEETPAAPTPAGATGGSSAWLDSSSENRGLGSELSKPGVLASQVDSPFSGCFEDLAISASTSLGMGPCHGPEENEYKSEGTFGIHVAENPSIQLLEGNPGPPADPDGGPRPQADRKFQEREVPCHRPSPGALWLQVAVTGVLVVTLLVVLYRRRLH
Method in brief: (§2)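 Live H1975 cells were incubated for 1 h with the 5 μM alkyne probe, with or without 5× parent inhibitor as competitor. Cells were lysed and clicked by CuAAC to a biotin-TAMRA-azide tag. Proteins were enriched on streptavidin beads, checked by in-gel fluorescence, trypsin-digested and run on LC-MS/MS with label-free quantification. Hits were kept if log2 enrichment (probe/DMSO) was >3, −log10 p was >2 and probe LFQ intensity was >1 × 10^7.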

[7] = molecular target: T1, 5'-nucleotidase domain-containing protein 1 (Homo sapiens); experiment: Binding affinity to NT5DC1 in human NCI-H1299 cells at 1 uM by Western blot analysis; assay type: cell-based
Method in brief: (§3)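 Live cancer cells were labelled in situ with the 1 μM alkyne probe, clicked to TAMRA-azide and resolved by SDS-PAGE with fluorescence scanning. NT5DC1 expression in each line was measured separately by Western blot.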

[8] = molecular target: T1, 5'-nucleotidase domain-containing protein 1 (Homo sapiens); experiment: Inhibition of NT5DC1 in human NCI-H1975 cells by pull down/Western blot analysis; assay type: cell-based; method in brief: as §1
[9] = molecular target: T1, 5'-nucleotidase domain-containing protein 1 (Homo sapiens); experiment: Binding affinity to NT5DC1 in human Huh-7 cells at 1 uM by Western blot analysis; assay type: cell-based; method in brief: as §3
[10] = Drug uptake in cytosol of human NCI-H1975 cells assessed as fluorescence signal at 5 uM incubated for 1 hrs by fluorescence microscopy; assay type: ADME, subcellular
Method in brief: (§4)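 Live H1975 cells were incubated for 1 h with the 5 μM alkyne probe, with or without parent inhibitor, against DMSO controls. Cells were then fixed, permeabilized, clicked with TAMRA-azide and imaged by fluorescence microscopy, with excitation at 550 nm for the probe channel.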

NCI-H1975 [11] = experiment: Binding affinity to RPS19 in human NCI-H1975 cells at 5 uM by pull down/LC-MS/MS analysis; assay type: cell-based; method in brief: as §2
[12] = molecular target: DNA replication licensing factor MCM2 (Homo sapiens) (UniProt P49736); experiment: Binding affinity to MCM2 in human NCI-H1975 cells at 5 uM by pull down/LC-MS/MS analysis; assay type: cell-based; method in brief: as §2
Sequence of DNA replication licensing factor MCM2 (Homo sapiens) (P49736 whole entry, the tested form may be a part): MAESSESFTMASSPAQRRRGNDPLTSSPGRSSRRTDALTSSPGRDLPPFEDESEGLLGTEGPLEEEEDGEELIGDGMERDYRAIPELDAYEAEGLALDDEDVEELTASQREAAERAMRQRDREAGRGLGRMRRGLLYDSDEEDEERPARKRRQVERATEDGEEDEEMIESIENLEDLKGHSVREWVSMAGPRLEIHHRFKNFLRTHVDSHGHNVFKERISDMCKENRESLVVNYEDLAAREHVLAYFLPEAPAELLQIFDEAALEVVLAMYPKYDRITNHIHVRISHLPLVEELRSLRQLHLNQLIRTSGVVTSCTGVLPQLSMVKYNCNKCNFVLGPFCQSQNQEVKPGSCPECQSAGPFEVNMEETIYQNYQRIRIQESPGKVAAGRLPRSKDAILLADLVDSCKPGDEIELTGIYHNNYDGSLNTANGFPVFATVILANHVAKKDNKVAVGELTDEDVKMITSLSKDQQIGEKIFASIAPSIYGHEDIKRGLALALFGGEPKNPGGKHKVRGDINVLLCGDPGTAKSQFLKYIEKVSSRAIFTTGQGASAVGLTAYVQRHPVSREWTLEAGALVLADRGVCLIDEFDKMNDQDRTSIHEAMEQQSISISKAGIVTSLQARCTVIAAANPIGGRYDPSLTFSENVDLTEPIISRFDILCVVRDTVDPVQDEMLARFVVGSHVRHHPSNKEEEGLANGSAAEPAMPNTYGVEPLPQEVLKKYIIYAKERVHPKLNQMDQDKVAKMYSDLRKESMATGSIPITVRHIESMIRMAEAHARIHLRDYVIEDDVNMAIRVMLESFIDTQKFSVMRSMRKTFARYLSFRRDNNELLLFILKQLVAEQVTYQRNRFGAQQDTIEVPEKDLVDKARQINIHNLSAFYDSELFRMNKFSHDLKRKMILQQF

[13] = molecular target: T1, 5'-nucleotidase domain-containing protein 1 (Homo sapiens); experiment: Binding affinity to NT5DC1 in human HeLa cells at 1 uM by Western blot analysis; assay type: cell-based; method in brief: as §3
[14] = molecular target: T1, 5'-nucleotidase domain-containing protein 1 (Homo sapiens); experiment: Binding affinity to NT5DC1 in human MCF7 cells at 1 uM by Western blot analysis; assay type: cell-based; method in brief: as §3
[15] = molecular target: Epidermal growth factor receptor (Homo sapiens) (UniProt P00533); experiment: Binding affinity to EGFR in human NCI-H1975 cells at 5 uM by pull down/LC-MS/MS analysis; assay type: cell-based; method in brief: as §2
NCI-H1975 [16] = experiment: Binding affinity to MAP4 in human NCI-H1975 cells at 5 uM by pull down/LC-MS/MS analysis; assay type: cell-based; method in brief: as §2
[17] = molecular target: T1, 5'-nucleotidase domain-containing protein 1 (Homo sapiens); experiment: Binding affinity to NT5DC1 in human MV4-11 cells at 1 uM by Western blot analysis; assay type: cell-based; method in brief: as §3
[18] = molecular target: T1, 5'-nucleotidase domain-containing protein 1 (Homo sapiens); experiment: Binding affinity to NT5DC1 in human NCI-H1975 cells at 5 uM by pull down/LC-MS/MS analysis; assay type: cell-based; method in brief: as §2
[19] = molecular target: Trifunctional enzyme subunit alpha, mitochondrial (Homo sapiens) (UniProt P40939); experiment: Binding affinity to HADHA in human NCI-H1975 cells at 5 uM by pull down/LC-MS/MS analysis; assay type: cell-based; method in brief: as §2
Sequence of Trifunctional enzyme subunit alpha, mitochondrial (Homo sapiens) (P40939 whole entry, the tested form may be a part): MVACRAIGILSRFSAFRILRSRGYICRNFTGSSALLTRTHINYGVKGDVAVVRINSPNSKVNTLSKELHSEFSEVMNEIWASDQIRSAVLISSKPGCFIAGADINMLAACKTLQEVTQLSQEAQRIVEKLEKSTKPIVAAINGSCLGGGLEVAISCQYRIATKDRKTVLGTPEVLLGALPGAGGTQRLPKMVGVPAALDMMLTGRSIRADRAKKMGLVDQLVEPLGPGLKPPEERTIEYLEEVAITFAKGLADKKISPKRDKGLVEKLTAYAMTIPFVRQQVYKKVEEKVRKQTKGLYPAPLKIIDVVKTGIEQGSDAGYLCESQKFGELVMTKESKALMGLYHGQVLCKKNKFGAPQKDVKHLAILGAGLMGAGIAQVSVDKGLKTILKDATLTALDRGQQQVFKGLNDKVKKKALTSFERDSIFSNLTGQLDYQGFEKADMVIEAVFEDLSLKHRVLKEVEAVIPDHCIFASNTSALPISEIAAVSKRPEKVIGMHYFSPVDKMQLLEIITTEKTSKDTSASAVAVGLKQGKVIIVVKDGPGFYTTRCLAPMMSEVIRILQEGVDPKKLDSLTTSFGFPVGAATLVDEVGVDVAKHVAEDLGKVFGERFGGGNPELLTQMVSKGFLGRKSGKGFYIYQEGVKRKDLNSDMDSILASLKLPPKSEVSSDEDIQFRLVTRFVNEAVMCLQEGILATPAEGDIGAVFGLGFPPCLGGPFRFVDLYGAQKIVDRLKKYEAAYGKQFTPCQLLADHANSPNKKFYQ

[20] = molecular target: T1, 5'-nucleotidase domain-containing protein 1 (Homo sapiens); experiment: Binding affinity to NT5DC1 in human MDA-MB-453 cells at 1 uM by Western blot analysis
[21] = Drug uptake in nucleus of human NCI-H1975 cells assessed as fluorescence signal at 5 uM incubated for 1 hrs by fluorescence microscopy; assay type: ADME, cell-based; conditions: nci-h1975, 1 h; method in brief: as §4

Sequence of Epidermal growth factor receptor (P00533 25-1210 T790M limits assumed): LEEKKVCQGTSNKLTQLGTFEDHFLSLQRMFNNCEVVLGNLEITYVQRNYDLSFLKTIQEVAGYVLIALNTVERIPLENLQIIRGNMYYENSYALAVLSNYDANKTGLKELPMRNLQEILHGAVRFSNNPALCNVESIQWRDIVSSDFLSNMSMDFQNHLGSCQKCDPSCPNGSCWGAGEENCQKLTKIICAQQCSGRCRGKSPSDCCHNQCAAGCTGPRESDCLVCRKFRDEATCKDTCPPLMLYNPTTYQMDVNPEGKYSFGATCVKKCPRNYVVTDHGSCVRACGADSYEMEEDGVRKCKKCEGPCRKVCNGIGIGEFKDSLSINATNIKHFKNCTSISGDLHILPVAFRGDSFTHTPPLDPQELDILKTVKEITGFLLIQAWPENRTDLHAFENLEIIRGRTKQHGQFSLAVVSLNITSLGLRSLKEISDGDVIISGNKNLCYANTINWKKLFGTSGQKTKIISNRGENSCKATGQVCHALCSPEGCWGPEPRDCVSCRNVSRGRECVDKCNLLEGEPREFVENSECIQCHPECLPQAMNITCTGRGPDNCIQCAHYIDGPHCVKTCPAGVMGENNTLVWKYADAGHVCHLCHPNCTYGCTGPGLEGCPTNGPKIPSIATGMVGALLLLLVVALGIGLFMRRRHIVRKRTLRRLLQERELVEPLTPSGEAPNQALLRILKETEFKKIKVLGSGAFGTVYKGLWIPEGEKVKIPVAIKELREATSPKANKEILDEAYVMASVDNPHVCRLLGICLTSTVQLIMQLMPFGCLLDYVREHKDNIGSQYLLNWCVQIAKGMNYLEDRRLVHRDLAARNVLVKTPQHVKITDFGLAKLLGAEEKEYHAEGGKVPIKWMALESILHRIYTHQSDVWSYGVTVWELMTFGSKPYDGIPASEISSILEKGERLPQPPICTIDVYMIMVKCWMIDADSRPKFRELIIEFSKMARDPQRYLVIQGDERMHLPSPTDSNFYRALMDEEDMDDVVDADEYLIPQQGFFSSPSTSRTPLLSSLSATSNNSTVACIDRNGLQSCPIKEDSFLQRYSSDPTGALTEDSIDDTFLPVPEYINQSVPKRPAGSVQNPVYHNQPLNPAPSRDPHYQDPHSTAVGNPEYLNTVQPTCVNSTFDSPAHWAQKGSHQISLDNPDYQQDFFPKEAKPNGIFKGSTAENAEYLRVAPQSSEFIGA

Question: Which results are given for C=CC(=O)Nc1cccc(-n2c(=O)cc(C)c3cnc(Nc4ccc(N5CCN(C)CC5)cc4OC)nc32)c1?
Answer: IC50 [1]: 5.27 nM; IC50 (NCI-H1975 [2]): 130 nM; Activity (NCI-H1975 [3]): Active; Activity [4]: Active

Question: With CN(C)C/C=C/C(=O)Nc1cc2c(Nc3ccc(F)c(Cl)c3)ncnc2cc1O[C@H]1CCOC1 [AFATINIB] as the molecule, how does the IC50 (NCI-H1975 [2]) read?
Answer: 370 nM

Question: For C#CCN1CCN(c2ccc(Nc3ncc4c(C)cc(=O)n(-c5cccc(NC(=O)C=C)c5)c4n3)c(OC)c2)CC1, which inhibition [5] is on record?
Answer: Active

Question: What about the Activity [6] of the same molecule?
Answer: Active

Question: What about the IC50 [1] of the same molecule?
Answer: 8.04 nM

Question: And the Activity [7]?
Answer: Active

Question: And the inhibition [8]?
Answer: Active

Question: What about the Activity [9] of the same molecule?
Answer: Active

Question: And the IC50 (NCI-H1975 [2])?
Answer: 820 nM

Question: And the Drug uptake [10]?
Answer: Active

Question: And the Activity (NCI-H1975 [11])?
Answer: Active

Question: And the Activity (NCI-H1975 [3])?
Answer: Active

Question: What about the Activity [12] of the same molecule?
Answer: Active

Question: And the Activity [13]?
Answer: Active

Question: What about the Activity [14] of the same molecule?
Answer: Active

Question: And the Activity [4]?
Answer: Active

Question: What about the Activity [15] of the same molecule?
Answer: Active

Question: What about the Activity (NCI-H1975 [16]) of the same molecule?
Answer: Active

Question: And the Activity [17]?
Answer: Active

Question: And the Activity [18]?
Answer: Active

Question: And the Activity [19]?
Answer: Active

Question: And the Activity [20]?
Answer: Active

Question: And the Drug uptake [21]?
Answer: Not Active
